Measured values as given in ChEMBL document CHEMBL2177018, “Identification, synthesis, and biological evaluation of metabolites of the experimental cancer treatment drugs indotecan (LMP400) and indimitecan (LMP776) and investigation of isomerically hydroxylated indenoisoquinoline analogues as topoisomerase I poisons” (J Med Chem, 2012).
Calls of active or inactive are those of the source. No cut-off for these calls is given here.

Key:
[1] = target: T1, DNA topoisomerase 1 (Homo sapiens) (UniProt P11387); assay: Inhibition of human recombinant Top1-mediated DNA cleavage after 20 mins by […] analysis relative to camptothecin; parameters: concentration or dose not given beside the values
T1 sequence (whole entry): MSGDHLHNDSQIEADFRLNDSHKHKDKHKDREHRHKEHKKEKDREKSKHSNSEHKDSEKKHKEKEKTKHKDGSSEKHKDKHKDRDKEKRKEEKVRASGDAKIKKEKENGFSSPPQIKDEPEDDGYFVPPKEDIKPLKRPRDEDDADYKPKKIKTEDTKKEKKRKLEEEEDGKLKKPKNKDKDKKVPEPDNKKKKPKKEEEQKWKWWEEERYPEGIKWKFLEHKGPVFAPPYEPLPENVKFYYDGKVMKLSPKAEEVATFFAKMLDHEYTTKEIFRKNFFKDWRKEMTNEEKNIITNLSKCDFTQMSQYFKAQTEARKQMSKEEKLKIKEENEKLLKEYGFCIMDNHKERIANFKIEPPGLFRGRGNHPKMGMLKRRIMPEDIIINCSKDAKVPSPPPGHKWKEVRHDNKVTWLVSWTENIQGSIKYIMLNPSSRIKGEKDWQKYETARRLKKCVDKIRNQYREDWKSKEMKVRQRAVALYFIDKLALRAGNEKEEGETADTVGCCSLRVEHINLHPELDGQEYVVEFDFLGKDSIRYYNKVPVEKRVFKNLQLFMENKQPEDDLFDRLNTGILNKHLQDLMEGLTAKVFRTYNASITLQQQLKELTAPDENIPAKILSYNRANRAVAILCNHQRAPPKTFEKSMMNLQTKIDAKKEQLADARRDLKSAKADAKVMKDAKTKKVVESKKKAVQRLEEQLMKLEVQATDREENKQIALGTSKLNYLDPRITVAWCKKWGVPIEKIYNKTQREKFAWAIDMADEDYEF
How it was run: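 Baculovirus-purified human recombinant Top1 with ~2 nM 117-bp oligonucleotide, 3′-end 32P-labelled. Compounds at 0.1–100 μM, room temperature 20 min, stopped with 0.5% SDS. 20% denaturing PAGE, phosphorimaging. Cleavage graded against 1 μM camptothecin.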

DU-145 = assay: Antiproliferative activity against human DU145 cells; assay type: functional
How it was run: (§1)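 NCI-60 human tumour cell line panel. Initial one-dose pre-screen at 10−5 molar, then five concentrations from 10−8 to 10−4 molar. GI50 taken as the concentration giving 50% growth inhibition.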

MCF7 = assay: Antiproliferative activity against human MCF7 cells; assay type: functional; how it was run: as §1
UACC-62 = assay: Antiproliferative activity against human UACC62 cells; assay type: functional; how it was run: as §1
OVCAR-3 = assay: Antiproliferative activity against human OVCAR3 cells; assay type: functional; how it was run: as §1
HCT-116 = assay: Antiproliferative activity against human HCT116 cells; assay type: functional; how it was run: as §1
HOP-62 = assay: Antiproliferative activity against human HOP62 cells; assay type: functional; how it was run: as §1
SN12C = assay: Antiproliferative activity against human SN12C cells; assay type: functional; how it was run: as §1
SF-539 = assay: Antiproliferative activity against human SF539 cells; assay type: functional; how it was run: as §1
Liver microsomes [2] = assay: Drug metabolism in human liver microsomes assessed as formation of 5,6-Dihydro-3-hydroxy-6-3-(1H-imidazol-1-yl)propyl)-2-methoxy- 8,9-methylenedioxy-5,11-dioxo-11H-indeno[1,2-c]- isoquinoline at 10 uM after 60 mins in presence of NADPH; assay type: ADME, Microsome
How it was run: (§2)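 Substrate at 10 μM with pooled human liver microsomes (15 donors, mixed gender; 1 mg/mL protein) in 50 mM phosphate, pH 7.4, 37 °C. After 5 min preincubation, 1 mM NADPH started a 60 min reaction. Stopped on ice with acidified acetonitrile; supernatant dried, redissolved, LC-MS and LC-MS/MS. Controls lacked microsomes or NADPH.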

Liver microsomes [3] = assay: Drug metabolism in human liver microsomes assessed as formation of 6-(3-(1H-Imidazol-1-yl)propyl)-8,9-dihydroxy-2,3-dimethoxy-5H-indeno[1,2-c]isoquinoline-5,11(6H)-dione at 10 uM after 60 mins in presence of NADPH; assay type: ADME, Microsome; how it was run: as §2
Liver microsomes [4] = assay: Drug metabolism in human liver microsomes assessed as formation of 5,6-Dihydro-3-hydroxy-2-methoxy-8,9-methylenedioxy-6-3- [(morpholino)propyl)]-5,11-dioxo-11H-indeno[1,2-c]- isoquinoline at 10 uM after 60 mins in presence of NADPH; assay type: ADME, Microsome; conditions: 1 h; how it was run: as §2
Liver microsomes [5] = assay: Drug metabolism in human liver microsomes assessed as formation of 8,9-Dihydroxy-2,3-dimethoxy-6-(3-morpholinopropyl)-5Hindeno[ 1,2-c]isoquinoline-5,11(6H)-dione at 10 uM after 60 mins in presence of NADPH; assay type: ADME, Microsome; conditions: 1 h; how it was run: as §2

Compound | inhibition [1] | GI50 (DU-145) | GI50 (MCF7) | GI50 (UACC-62) | GI50 (OVCAR-3) | GI50 (HCT-116) | GI50 (HOP-62) | GI50 (SN12C) | GI50 (SF-539) | Drug metabolism (Liver microsomes [2]) | Drug metabolism (Liver microsomes [3]) | Drug metabolism (Liver microsomes [4]) | Drug metabolism (Liver microsomes [5])
COc1cc2c(cc1O)-c1c(c3cc(OC)c(OC)cc3c(=O)n1CCCn1ccnc1)C2=O | 50% | > 100 µM | 0.05 µM | 0.331 µM | > 100 µM | > 100 µM | > 100 µM | – | – | – | – | – | –
COc1cc2c(cc1O)-c1c(c3cc(OC)c(OC)cc3c(=O)n1CCCN1CCOCC1)C2=O | 75% | 0.204 µM | 0.03 µM | 0.07 µM | 8.32 µM | 2.34 µM | 0.18 µM | 0.191 µM | 0.282 µM | – | – | – | –
COc1cc2c3c(n(CCCN4CCOCC4)c(=O)c2cc1O)-c1cc2c(cc1C3=O)OCO2 | 75% | < 0.01 µM | < 0.01 µM | < 0.01 µM | 0.03 µM | 0.02 µM | 0.01 µM | < 0.01 µM | < 0.01 µM | – | – | – | –
COc1cc2c3c(n(CCCn4ccnc4)c(=O)c2cc1O)-c1cc2c(cc1C3=O)OCO2 | Active | < 0.01 µM | < 0.01 µM | < 0.01 µM | 0.03 µM | < 0.01 µM | < 0.01 µM | < 0.01 µM | < 0.01 µM | – | – | – | –
COc1cc2c(=O)n(CCCN3CCOCC3)c3c(c2cc1O)C(=O)c1cc2c(cc1-3)OCO2 | 50% | 0.257 µM | 0.144 µM | 0.282 µM | 0.871 µM | 0.279 µM | 0.257 µM | 0.195 µM | 0.335 µM | – | – | – | –
COc1cc2c3c(n(CCCn4ccnc4)c(=O)c2cc1OC)-c1cc(O)c(O)cc1C3=O | 50% | 0.1 µM | 0.02 µM | < 0.01 µM | 0.407 µM | 0.229 µM | 0.04 µM | 0.03 µM | 0.01 µM | – | – | – | –
COc1cc2c3c(n(CCCN4CCOCC4)c(=O)c2cc1OC)-c1cc2c(cc1C3O)OCO2 (centres undefined) | 50% | 2.63 µM | 0.646 µM | 0.776 µM | 4.79 µM | 2.4 µM | 2.09 µM | 3.39 µM | 2.4 µM | – | – | – | –
COc1cc2c(cc1O)C(=O)c1c-2n(CCCN2CCOCC2)c(=O)c2cc(OC)c(OC)cc12 | Active | 0.02 µM | 0.02 µM | 0.02 µM | 0.03 µM | 0.03 µM | 0.02 µM | 0.02 µM | 0.02 µM | – | – | – | –
COc1cc2c3c(n(CCCn4ccnc4)c(=O)c2cc1OC)-c1cc2c(cc1C3=O)OCO2 [INDIMITECAN] | – | – | – | – | – | – | – | – | – | Active | Active | – | –
COc1cc2c3c(n(CCCN4CCOCC4)c(=O)c2cc1OC)-c1cc2c(cc1C3=O)OCO2 [INDOTECAN] | – | – | – | – | – | – | – | – | – | – | – | Active | Active
COc1cc2c(=O)n(CCCn3ccnc3)c3c(c2cc1O)C(=O)c1cc2c(cc1-3)OCO2 | Active | < 0.01 µM | – | 0.03 µM | 0.07 µM | 0.02 µM | < 0.01 µM | < 0.01 µM | < 0.01 µM | – | – | – | –
COc1cc2c(cc1O)C(=O)c1c-2n(CCCn2ccnc2)c(=O)c2cc(OC)c(OC)cc12 | Active | < 0.01 µM | < 0.01 µM | < 0.01 µM | 0.02 µM | < 0.01 µM | < 0.01 µM | < 0.01 µM | < 0.01 µM | – | – | – | –
COc1cc2c3c(n(CCCN4CCOCC4)c(=O)c2cc1OC)-c1cc(O)c(O)cc1C3=O | Active | 0.49 µM | 0.05 µM | 0.078 µM | 0.501 µM | 0.407 µM | 0.371 µM | 0.065 µM | 0.148 µM | – | – | – | –
COc1cc2c3c(n(CCCn4ccnc4)c(=O)c2cc1OC)-c1cc2c(cc1C3O)OCO2 (centres undefined) | 50% | 0.407 µM | 0.427 µM | 0.372 µM | 1.95 µM | 1.35 µM | 0.549 µM | 0.501 µM | 0.479 µM | – | – | – | –
